≈ marks a conversion by molar mass, not a printed value.
Key:
[1] = test system: Mycobacterium tuberculosis; assay: Antimycobacterial activity against wild type Mycobacterium tuberculosis H37Rv incubated for 14 days by broth microdilution assay; format: functional; details: 336 h
Pseudomonas aeruginosa = assay: Antibacterial activity against Pseudomonas aeruginosa ATCC 27853 after 24 hrs by spectrophotometric analysis; format: functional; details: ATCC 27853, 24 h
Outline: (§1)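 Log-phase culture in Mueller Hinton broth at 37 °C with shaking for 3-4 h, pelleted, adjusted at 600 nm in 10 mM phosphate buffer pH 7. Final inoculum approx. 5 × 10^5 CFU/mL. Twofold serial dilutions, final 100 to 0.2 µg/mL. Aerobic incubation 24 h at 37 °C. MIC is the lowest concentration with no visible growth, also read by resazurin (no blue-to-pink change).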

[2] = Intrinsic clearance in human liver microsomes at 1 uM by HPLC-MS/MS analysis; format: ADME, microsome; details: read-out: CLH
Outline: (§2)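 Compound at 1 µM incubated 60 min at 37 °C with pooled HLM (1 mg protein/mL) and an NADPH-regenerating system in 100 mM PBS pH 7.4, after 5 min preheating. Sampled at 0, 15, 30, 60 min, quenched with two volumes of acetonitrile, centrifuged, and supernatant analysed by HPLC-MS/MS. CLint = (0.693/t1/2) × (mL incubation/mg microsomes) × 45 mg/g liver × 20 g liver/kg.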

[3] = Half life in human liver microsomes at 1 uM by HPLC-MS/MS analysis; format: ADME, microsome; outline: as §2
[4] = test system: Mycobacterium tuberculosis; assay: Antimycobacterial activity against nonreplicating Mycobacterium tuberculosis H37Rv ATCC 27924 incubated for 5 days under hypoxic condition followed by 2 days incubation under normal atmosphere by MTT dye based broth microdilution assay; format: functional
Outline: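 Mtb H37Rv ATCC27924 adapted to hypoxia: grown in 8 mL MB7H9, tubes tightly capped and sealed, standing at 37 °C for 8 weeks; methylene blue (final 1.5 µg/mL) monitored O2 depletion. Cells exposed to varying compound concentrations 5 days at 37 °C in anaerobic jar (indicator strip), then 2 days normal atmosphere recovery; MTT to final 2.5%, overnight at room temperature; MIC = lowest concentration with no colour change; triplicate.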

[5] = Cytotoxicity against human MDM cells assessed as reduction in cell viability after 3 days by AlamarBlue assay; format: cell-based; details: 72 h
Outline: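 Macrophages came from healthy donors' PBMC (Ficoll gradient), differentiated 7 days in RPMI-1640/10% FCS with 20 ng/mL M-CSF at 37 °C, 5% CO2. 5 × 10^4 cells/well exposed to compounds for 3 days. Viability by AlamarBlue fluorescence (ex 540/35, em 590/20). IC50 taken as the highest concentration leaving 50% of cells viable relative to control.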

Escherichia coli = assay: Antibacterial activity against Escherichia coli ATCC 25922 after 24 hrs by spectrophotometric analysis; format: functional; details: ATCC 25922, 24 h; outline: as §1
Staphylococcus aureus = assay: Antibacterial activity against Staphylococcus aureus ATCC 25923 after 24 hrs by spectrophotometric analysis; format: functional; details: ATCC 25923, 24 h; outline: as §1
Enterococcus faecium = assay: Antibacterial activity against Enterococcus faecium ATCC 35667 after 24 hrs by spectrophotometric analysis; format: functional; details: ATCC 35667, 24 h; outline: as §1
Candida albicans = assay: Antifungal activity against Candida albicans ATCC 11006 after 48 hrs by spectrophotometric analysis; format: functional; details: ATCC 11006, 48 h
Outline: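 Broth microdilution in RPMI per CLSI M27-A3. Inoculum adjusted to 0.5 McFarland in phosphate buffer, diluted to about 10^3 CFU/mL final and used within 30 min. Compounds at final 100 to 0.2 µg/mL (twofold). Aerobic incubation 48 h at 37 °C. MIC is the lowest concentration without visible growth, also checked by resazurin colour change.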

[6] = test system: Mycobacterium tuberculosis; assay: Antimycobacterial activity against wild type Mycobacterium tuberculosis H37Rv incubated for 14 days in presence of Verapamil by broth microdilution assay; format: functional; details: 336 h
[7] = test system: Mycobacterium tuberculosis; assay: Antimycobacterial activity against wild type Mycobacterium tuberculosis H37Rv incubated for 14 days in presence of Thioridazine by broth microdilution assay; format: functional; details: 336 h
[8] = test system: Mycobacterium tuberculosis H37Rv; assay: Inhibition of efflux pump in wild type Mycobacterium tuberculosis H37Rv assessed as increase in accumulation of ethidium bromide by measuring relative final fluorescence index at 2.6 uM measured every second for 60 mins in absence of glucose by real time fluorimetric method
[9] = Selectivity index, ratio of IC50 for human MDM cells to MIC90 for Mycobacterium tuberculosis H37Rv; format: toxicity; details: read-out: Selectivity Index

| SMILES | MIC90 [1] | other results |
| --- | --- | --- |
| COc1ccc(-c2cc(-c3csc(Nc4ccc(C)cc4)n3)on2)cc1 | 4 to 8 µg/mL |  |
| Cc1ccc(Nc2nc(-c3nc(Nc4ccc(C)cc4)sc3C)cs2)cc1 | 4 to 8 µg/mL |  |
| Cc1sc(N)nc1-c1csc(Nc2cc(Cl)cc(Cl)c2)n1 | 8 to 16 µg/mL |  |
| NNC(=O)c1ccncc1 [ISONIAZID] | 0.22 to 0.44 µM |  |
| Cc1ccc(Nc2nc(-c3cc(C(=O)NC45CC6CC(CC(C6)C4)C5)no3)cs2)cc1 | > 64 µg/mL |  |
| Clc1cc(Cl)cc(Nc2nc(-c3ccncc3)cs2)c1 | > 64 µg/mL |  |
| Cc1ccc(Nc2nc(-c3cc(C(N)=O)no3)cs2)cc1 | > 64 µg/mL |  |
| O=C(O)c1cc(-c2csc(Nc3cc(Cl)cc(Cl)c3)n2)on1 | > 64 µg/mL |  |
| Cc1ccc(Nc2nc(-c3cc(C(=O)N4CCCCC4)no3)cs2)cc1 | 16 to 32 µg/mL |  |
| CC(=O)c1nc(Nc2ccc(C)cc2)sc1C | > 64 µg/mL |  |
| CNC(=O)c1cc(-c2csc(Nc3ccc(C)cc3)n2)on1 | > 64 µg/mL |  |
| Cc1ccc(Nc2nc(-c3cc(C(=O)Nc4ccccn4)no3)cs2)cc1 | 0.16 to 0.32 µM | MIC90 (Pseudomonas aeruginosa): 100 µg/mL (≈ 265 µM); CLint scaled at 1 µM [2]: 38.8 mL/min/kg; half-life at 1 µM [3]: 16.1 min; MIC90 [4]: 1 µg/mL (≈ 2.65 µM); IC50 [5]: 140 µM; MIC90 (Escherichia coli): 100 µg/mL (≈ 265 µM); MIC90 (Staphylococcus aureus): 100 µg/mL (≈ 265 µM); MIC90 (Enterococcus faecium): 100 µg/mL (≈ 265 µM); MIC90 (Candida albicans): 100 µg/mL (≈ 265 µM); MIC90 [6]: 2 µg/mL; MIC90 [7]: 1 µg/mL; Activity index [8]: 0.17 |
| Cc1ccc(Nc2nc(-c3ccncc3)cs2)cc1 | > 64 µg/mL |  |
| Clc1cc(Cl)cc(Nc2nc(-c3c[nH]nn3)cs2)c1 | > 64 µg/mL |  |
| Cc1ccc(Nc2nc(-c3cc(-c4nccs4)no3)cs2)cc1 | > 64 µg/mL |  |
| COc1ccc(-c2cc(-c3csc(Nc4cc(Cl)cc(Cl)c4)n3)on2)cc1 | > 64 µg/mL |  |
| CCN(CC)C(=O)c1cc(-c2csc(Nc3ccc(C)cc3)n2)on1 | 16 to 32 µg/mL |  |
| Cc1ccc(Nc2nc(-c3cc(C(=O)Nc4ccccc4)no3)cs2)cc1 | 0.33 to 0.66 µM | MIC90 (Pseudomonas aeruginosa): 100 µg/mL (≈ 266 µM); CLint scaled at 1 µM [2]: 17.8 mL/min/kg; half-life at 1 µM [3]: 35.1 min; MIC90 [4]: 1 µg/mL (≈ 2.66 µM); IC50 [5]: 186 µM; MIC90 (Escherichia coli): 100 µg/mL (≈ 266 µM); MIC90 (Staphylococcus aureus): > 100 µg/mL; MIC90 (Enterococcus faecium): 100 µg/mL (≈ 266 µM); MIC90 (Candida albicans): > 100 µg/mL; MIC90 [6]: 2 µg/mL; MIC90 [7]: 2 µg/mL; Activity index [8]: 0.22; selectivity ratio [9]: > 500 |

| SMILES | MIC90 [1] | other results |
| --- | --- | --- |
| O=C(NC12CC3CC(CC(C3)C1)C2)c1cc(-c2csc(Nc3cc(Cl)cc(Cl)c3)n2)on1 | > 64 µg/mL |  |
| c1cc(Nc2nc(-c3ccncc3)cs2)ccn1 | > 64 µg/mL |  |
| CC(=O)c1nc(Nc2cc(Cl)cc(Cl)c2)sc1C | > 64 µg/mL |  |
| Cc1sc(Nc2cc(Cl)cc(Cl)c2)nc1-c1csc(Nc2cc(Cl)cc(Cl)c2)n1 | > 64 µg/mL |  |
| CCOC(=O)c1cc(-c2csc(Nc3ccc(C)cc3)n2)n(C)n1 | 16 to 32 µg/mL |  |
| CCOC(=O)c1cc(-c2csc(Nc3ccc(C)cc3)n2)on1 | 1.5 to 3 µM | CLint scaled at 1 µM [2]: > 400 mL/min/kg; half-life at 1 µM [3]: < 1 min |
| Cc1ccc(Nc2nc(-c3cc(C(=O)O)no3)cs2)cc1 | > 64 µg/mL | CLint scaled at 1 µM [2]: 43.7 mL/min/kg; half-life at 1 µM [3]: 14.3 min |
| COc1ccc(-c2csc(Nc3ccc(C)cc3)n2)cc1 | 3.8 µg/mL |  |
| Cn1nc(C(=O)O)cc1-c1csc(Nc2cc(Cl)cc(Cl)c2)n1 | > 64 µg/mL |  |
| CCOC(=O)c1cc(-c2csc(Nc3cc(Cl)cc(Cl)c3)n2)n(C)n1 | > 64 µg/mL |  |
| CCN(CC)C(=O)c1cc(-c2csc(Nc3ccc(C)cc3)n2)n(C)n1 | > 64 µg/mL |  |
| O=C(Nc1ccccc1)c1cc(-c2csc(Nc3cc(Cl)cc(Cl)c3)n2)on1 |  | selectivity ratio [9]: > 500 |
| CCOC(=O)c1cc(-c2csc(Nc3cc(Cl)cc(Cl)c3)n2)on1 | 4 to 8 µg/mL | CLint scaled at 1 µM [2]: 189 mL/min/kg; half-life at 1 µM [3]: 3.3 min |
| CCN(CC)C(=O)c1cc(-c2csc(Nc3cc(Cl)cc(Cl)c3)n2)n(C)n1 | > 64 µg/mL |  |
| Cc1ccc(Nc2nc(-c3cc(C(=O)O)nn3C)cs2)cc1 | > 64 µg/mL |  |
| Cc1ccc(Nc2nc(-c3cc(CO)no3)cs2)cc1 | 16 to 32 µg/mL |  |
| Cc1ccc(Nc2nc(-c3nc(N)sc3C)cs2)cc1 | 16 to 32 µg/mL |  |

— ChEMBL document CHEMBL4038332, “Substituted N-Phenyl-5-(2-(phenylamino)thiazol-4-yl)isoxazole-3-carboxamides Are Valuable Antitubercular Candidates that Evade Innate Efflux Machinery” (J Med Chem, 2017)
